Results reported in article PMC2882864 (Cancer research, 2010).

How the values were obtained:
[1] = tested on: H460 cells; experiment: Cell cycle distribution; assay type: cell-based
Method in brief: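 H460 cells arrested with 0.8 µg/mL nocodazole for 12 h, washed, then given vehicle or 100 µM test compound for 4, 8 or 12 h; asynchronous cells treated 3 h. 10 µM BrdU added for final 2 h (released) or final hour (asynchronous). Fixed in 70% EtOH; PI 1 µg/mL with RNaseA; DNA denatured in 2 M HCl; anti-BrdU then AlexaFluor 488 secondary; FL2-A (PI) and FL1 (BrdU) flow read-out.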

[2] = tested on: RPA in H460 cells; experiment: Indirect immunofluorescence of RPA p34; assay type: cell-based; conditions: H460, 50 µM, 3 hours, versus vehicle
Method in brief: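 H460 cells on chamber slides got test compound or vehicle for 3 h. They were fixed in 4% paraformaldehyde (25 °C, 3 min) and permeabilised in 0.2% Triton X-100 (2 min, 4 °C), then blocked in 15% FBS for 1 h. Staining: anti-RPA p34 (1:500, 1 h), Alexa Fluor-594 anti-mouse (1:300, 1 h), then 300 nM DAPI. Imaged by fluorescence microscopy; staining quantified by image analysis.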

[3] = tested on: RPA foci / DNA-PKcs phosphorylation; experiment: Etoposide-induced RPA foci and DNA-PKcs serine 2056 phosphorylation; assay type: cell-based; conditions: co-treatment with etoposide
[4] = tested on: H460 cells; experiment: Combination index analysis with cisplatin or etoposide; assay type: cell-based; conditions: H460, 48 hours, all fractions of cells affected
Method in brief: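 H460 cells plated at 1 × 10⁴ cells/cm² for 24 h, then treated concurrently with increasing concentrations of cisplatin or etoposide plus test compound (DMSO stock) for 48 h. Adherent and non-adherent cells were collected and stained with annexin V-FITC/PI, then read by flow cytometry. The combination index was derived by Chou–Talalay analysis across fractions of cells affected.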

[5] = target: Human RPA (Homo sapiens, UniProt P27694); experiment: EMSA of RPA binding to 5'-32P-labeled 34-base ssDNA; conditions: for inhibition of RPA DNA binding in vitro (in words): EMSA
Sequence of Human RPA (P27694 whole entry): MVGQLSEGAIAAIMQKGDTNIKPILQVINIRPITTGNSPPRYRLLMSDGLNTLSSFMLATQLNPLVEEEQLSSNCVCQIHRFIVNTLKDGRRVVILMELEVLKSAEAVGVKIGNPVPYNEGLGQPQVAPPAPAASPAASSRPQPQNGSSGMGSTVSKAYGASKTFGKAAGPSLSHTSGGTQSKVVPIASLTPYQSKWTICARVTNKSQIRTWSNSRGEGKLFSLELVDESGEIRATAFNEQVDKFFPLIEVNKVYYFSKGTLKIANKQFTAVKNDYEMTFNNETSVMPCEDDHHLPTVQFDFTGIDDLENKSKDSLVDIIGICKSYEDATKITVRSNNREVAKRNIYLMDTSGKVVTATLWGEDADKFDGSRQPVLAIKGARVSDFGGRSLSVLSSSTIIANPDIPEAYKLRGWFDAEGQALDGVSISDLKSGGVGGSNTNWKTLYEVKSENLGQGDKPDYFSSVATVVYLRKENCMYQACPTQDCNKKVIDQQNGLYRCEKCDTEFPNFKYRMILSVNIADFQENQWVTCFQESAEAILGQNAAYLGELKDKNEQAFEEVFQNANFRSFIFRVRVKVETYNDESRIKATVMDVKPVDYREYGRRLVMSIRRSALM
Sequence of Human RPA (P15927 whole entry partner): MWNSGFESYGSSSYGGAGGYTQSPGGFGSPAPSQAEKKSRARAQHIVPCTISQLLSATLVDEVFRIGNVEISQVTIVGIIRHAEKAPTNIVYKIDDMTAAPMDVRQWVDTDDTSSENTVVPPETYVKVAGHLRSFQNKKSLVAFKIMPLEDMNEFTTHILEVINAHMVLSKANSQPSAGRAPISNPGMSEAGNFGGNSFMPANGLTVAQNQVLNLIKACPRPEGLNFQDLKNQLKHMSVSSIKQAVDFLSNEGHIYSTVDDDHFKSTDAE
Sequence of Human RPA (P35244 whole entry partner): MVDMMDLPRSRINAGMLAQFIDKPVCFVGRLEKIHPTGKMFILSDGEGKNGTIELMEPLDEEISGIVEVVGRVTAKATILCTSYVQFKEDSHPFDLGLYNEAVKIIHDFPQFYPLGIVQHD
Method in brief: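 Purified human RPA (25 nM) with 25 nM 5'-32P-labelled 34-base DNA in 20 µL reactions; test compound dissolved in DMSO. Bound and free DNA were resolved by electrophoretic mobility shift.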

[6] = tested on: H460 NSCLC cell line; experiment: Annexin V/PI flow cytometry cell viability; assay type: cell-based; conditions: H460, increasing concentrations, 48 hours
[7] = tested on: peripheral blood mononuclear cells (PBMCs); experiment: Cytotoxicity in freshly isolated PBMCs; assay type: cell-based; conditions: freshly isolated non-cancerous cells, data not shown
[8] = tested on: Xeroderma Pigmentosum Group A protein (XPA); experiment: XPA DNA binding in an ELISA format; conditions: data not shown

| inhibition of RPA DNA binding in vitro (in words) [5] | Compound | BrdU incorporation after release from nocodazole arrest ([1]; H460, 100 µM, 10 µM BrdU final 2 hours) | S-phase entry after release from nocodazole G2 arrest ([1]; H460, 100 µM, 12 hours post release) | BrdU incorporation in asynchronous cells ([1]; H460, 3 hours treatment, BrdU final hour) | cell cycle distribution ([1]; H460, 48 hours) | intensity of RPA staining [2] | etoposide-induced RPA foci and DNA-PKcs phosphorylation on co-treatment [3] | interaction with etoposide (combination index analysis) [4] | competition of RPA from pre-bound DNA ([5]; data not shown) | PI staining (membrane integrity) [6] | annexin V staining (apoptosis) [6] | cytotoxic activity in PBMCs [7] | effect on XPA binding [8] |
| --- | --- | --- | --- | --- | --- | --- | --- | --- | --- | --- | --- | --- | --- |
|  | CCOc1ccc2cc(C3CC(c4ccc(Br)cc4)=NN3C(=O)CCC(=O)O)c(Cl)nc2c1 (centres unmarked) [TDRL-505] | no BrdU incorporation was observed | did not enter S-phase | small but distinct differences | increase in the proportion of cells in G1-phase | decrease in the intensity of RPA staining | slight increase | synergistic activity | unable to compete RPA away from DNA | concentration dependent increase | Minimal annexin V staining | minimal cytotoxic activity | no inhibitory activity was observed |
| no inhibition | CCN(CC)c1ccc(C2CC(c3ccc(Br)cc3)=NN2C(=O)CCC(=O)O)cc1 (centres unmarked) [TDRL-518] |  |  |  |  |  |  |  |  |  |  |  |  |
| modest in vitro RPA inhibition | COc1ccc(-c2nn(-c3ccccc3)cc2C2CC(c3ccc(Br)cc3)=NN2C(=O)CCC(=O)O)cc1 (centres unmarked) [TDRL-523] |  |  |  |  |  |  |  |  |  |  |  |  |
